Results taken from ChEMBL document CHEMBL5329219, “α-Aminophosphonate inhibitors of metallo-β-lactamases NDM-1 and VIM-2” (RSC Med Chem, 2023).
The source made the active and inactive calls. The calls are words filed in the database; no cut-off is given here.

Columns and labels:
HepG2 = assay: Cytotoxicity against human HepG2 cells incubated for 24 hrs by resorufin based fluorescence assay; assay type: toxicity, cell-based; settings: hepg2, 24 h
Procedure, shortened: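 HepG2 cells grown in DMEM with 10% FBS and 1% penicillin–streptomycin at 37 °C, 5% CO2, seeded for exponential growth. Two-fold serial dilutions of compound added at 0.3% v/v final DMSO for 24 h. PrestoBlue viability read as resorufin fluorescence (544/590 nm). Controls were untreated, DMSO-only and 1% SDS. EC50 from three independent experiments.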

Bacteria = assay: Inhibition of bacterial metallo-beta-lactamase VIM-2 preincubated for 5 mins followed by nitrocefin addition by spectrophotometer analysis
Procedure, shortened: (§1)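 Purified VIM-2 (0.1 nM) in 50 mM HEPES pH 7.2 with 100 μM ZnCl2, 2.5% DMSO and 400 μg ml−1 BSA, preincubated with inhibitor (twelve concentrations, 0–800 μM) at 25 °C for 5 min. Reaction started with 100 μM nitrocefin and absorbance read at 482 nm. Triplicates; IC50 from initial velocities by log[inhibitor] vs. response fit.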

[1] = biological target: Metallo-beta-lactamase type 2 (Bacteria) (UniProt C7C422); assay: (§2) Inhibition of bacterial metallo-beta-lactamase NDM-1 preincubated for 5 mins followed by imipenem addition by spectrophotometer analysis
Procedure, shortened: as §1, with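 “NDM-1 (10” for “VIM-2 (0.1”, “imipenem” for “nitrocefin”, “300” for “482”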

[2] = biological target: Metallo-beta-lactamase type 2 (Bacteria, UniProt C7C422); assay: as §2
Procedure, shortened: as §1, with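 “NDM-1 (10” for “VIM-2 (0.1”, “imipenem” for “nitrocefin”, “300” for “482”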

Metallo-beta-lactamase type 2 (Bacteria), sequence (C7C422 whole entry): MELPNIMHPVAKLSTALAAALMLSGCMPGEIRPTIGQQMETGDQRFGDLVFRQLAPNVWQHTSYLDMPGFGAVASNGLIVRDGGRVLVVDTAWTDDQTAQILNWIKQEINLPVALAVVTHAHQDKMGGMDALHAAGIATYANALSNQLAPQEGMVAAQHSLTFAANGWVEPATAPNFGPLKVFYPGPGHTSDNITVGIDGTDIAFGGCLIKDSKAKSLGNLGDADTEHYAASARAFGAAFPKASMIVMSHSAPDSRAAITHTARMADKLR
Metallo-beta-lactamase type 2, sequence (C7C422 whole entry): as above

Row | Structure (SMILES) | Activity (HepG2) | inhibition (Bacteria) | inhibition [1] | IC50 [2] [µM]
1 | Cl.O=C(NC(C1CCCCN1)P(=O)(O)O)c1scc2c1CCCC2 (stereo in doubt; form 1) | Non-Toxic |  |  | 
2 | Cl.O=C(Cc1cccs1)NC(C1CCCCN1)P(=O)(O)O (stereo not drawn) | Non-Toxic | inactive |  | 
3 | Cc1[nH]c(=S)sc1CC(=O)NC(C1CCCCN1)P(=O)(O)O (stereo in doubt; form 1) |  |  | inactive | 
4 | Cl.O=C(NC(C1CCCCN1)P(=O)(O)O)c1cc2ccccc2s1 (stereo not drawn) | Non-Toxic |  |  | 
5 | O=C(NC(C1CCCCN1)P(=O)(O)O)c1cc2c(s1)CCCC2 (stereo in doubt; form 1) |  |  | inactive | 
6 | Cl.O=C(Cc1cc2ccccc2s1)NC(C1CCCCN1)P(=O)(O)O (stereo not drawn) | Non-Toxic |  | inactive | 22.4
7 | O=C(NC(C1CCCCN1)P(=O)(O)O)c1csc2ccccc12 (stereo in doubt; form 1) |  |  | inactive | 
8 | O=C(NC(C1CCCCN1)P(=O)(O)O)c1csc2ccccc12 (stereo in doubt; form 2) |  |  | inactive | 
9 | Cl.O=C(Cc1ccsc1)NC(C1CCCCN1)P(=O)(O)O (stereo not drawn) | Non-Toxic | inactive |  | 
10 | Cc1[nH]c(=S)sc1CC(=O)NC(C1CCCCN1)P(=O)(O)O (stereo in doubt; form 2) |  | inactive | inactive | 
11 | O=C(NC(C1CCCCN1)P(=O)(O)O)c1scc2c1CCCC2 (stereo in doubt; form 1) |  |  | inactive | 
12 | Cc1[nH]c(=S)sc1CC(=O)NC(C1CCCCN1)P(=O)(O)O.Cl (stereo in doubt; form 1) | Non-Toxic |  |  | 
13 | Cl.O=C(NC(C1CCCCN1)P(=O)(O)O)c1cccs1 (stereo not drawn) | Non-Toxic |  |  | 
14 | Cl.O=C(Cc1csc2ccccc12)NC(C1CCCCN1)P(=O)(O)O (stereo not drawn) | Non-Toxic | inactive |  | 
15 | Cl.O=C(NC(C1CCCCN1)P(=O)(O)O)c1csc2c1CCCC2 (stereo not drawn) | Non-Toxic |  | inactive | 76
16 | O=C(NC(C1CCCCN1)P(=O)(O)O)c1cc2c(s1)CCCC2 (stereo in doubt; form 2) |  |  | inactive | 
17 | Cl.O=C(NC(C1CCCCN1)P(=O)(O)O)c1cc2c(s1)CCCC2 (stereo in doubt; form 1) | Non-Toxic |  |  | 
18 | Cl.O=C(NC(C1CCCCN1)P(=O)(O)O)c1ccsc1 (stereo not drawn) | Non-Toxic |  |  | 
19 | O=C(NC(C1CCCCN1)P(=O)(O)O)c1scc2c1CCCC2 (stereo in doubt; form 2) |  |  | inactive | 
20 | Cl.O=C(NC(C1CCCCN1)P(=O)(O)O)c1csc2ccccc12 (stereo in doubt; form 1) | Non-Toxic |  |  | 
